Assay results collected from several papers.
ABCB1: ATP-dependent translocase ABCB1 (ABCB1, Homo sapiens, UniProt P08183)
SLC47A2: Multidrug and toxin extrusion protein 2 (SLC47A2, Homo sapiens, UniProt Q86VL8)

C[C@H]1O[C@@H](O[C@H]2[C@@H](O)C[C@H](O[C@H]3[C@@H](O)C[C@H](O[C@H]4CC[C@@]5(C)[C@H](CC[C@@H]6[C@@H]5C[C@@H](O)[C@]5(C)[C@@H](C7=CC(=O)OC7)CC[C@]65O)C4)O[C@@H]3C)O[C@@H]2C)C[C@H](O)[C@@H]1O
half-life (ABCB1; human, plasma; oral, 0.5 mg): 42.5 h

CC1(C)CCC2(CC1)N[C@@H](C(=O)N[C@@H]1CC[C@@H](C(N)=O)OC1)[C@H](c1ccnc(Cl)c1F)[C@]21C(=O)Nc2cc(Cl)ccc21
efflux ratio (ABCB1; Caco-2; 3 µM, 2 h): 14.1

CCc1cc(/C(C)=N/OCc2ccc(C3CCCCC3)c(C(F)(F)F)c2)ccc1CN1CC(C(=O)O)C1
inhibition (Cytochrome P450 2A6 (CYP2A6, Homo sapiens, UniProt P11509); enzyme activity, inhibitor; human, liver microsomes; 200 µM, 20 min): 30.6%

CN/C(=N/CCSCc1nc[nH]c1C)NC#N
inhibition (SLC47A2; transporter uptake, inhibitor; HEK293; 100 µM, 2 min): 76%

COCCc1ccc(OCC(O)CNC(C)C)cc1 (centres unmarked)
efflux ratio (ABCB1; MDCK-MDR1; 5 µM): 0.981

CCOc1cc2ncc(C#N)c(Nc3ccc(OCc4ccccn4)c(Cl)c3)c2cc1NC(=O)/C=C/CN(C)C
efflux ratio (ABCB1; MDCK-MDR1, Caco-2; 1 µM, 1 h, pH 7.4): 6.37

Nc1nc(NC2CC2)c2ncn([C@H]3C=C[C@@H](CO)C3)c2n1
IC50 (SLC47A2; transporter uptake, inhibitor): > 500 µM

C[C@]12CCCN1CC1=NNC(=O)c3cc(F)cc4[nH]c2c1c34
Papp A→B (ABCB1; MDCK-MDR1; 10 µM): 25.5 ×10⁻⁶ cm/s

O=C(O)CSc1nnc(Br)n1-c1ccc(C2CC2)c2ccccc12
inhibition (SLC47A2; transporter uptake, inhibitor; HEK293; 10 µM, 2 min): -16%

C=C[C@H]1C[N@@]2CC[C@H]1C[C@@H]2[C@@H](O)c1ccnc2ccc(OC)cc12
Papp B→A (ABCB1; MDCK-MDR1; 5 µM): 40.6 ×10⁻⁶ cm/s

CN(C(=O)n1cnc(-c2ccc[n+]([O-])c2)c1)C1CCCCC1
inhibition (SLC47A2; transporter uptake, inhibitor; MDCK-II; 0.3 µg/mL): 12%
